Test results from ChEMBL document CHEMBL3808334, “Synthesis and in vitro evaluation of novel triazine analogues as anticancer agents and their interaction studies with bovine serum albumin” (Eur J Med Chem, 2016).

Tests used:
[1] = test system: MCF7; test: Growth inhibition of human MCF7 cells assessed as cell growth at 10^-7 M incubated for 48 hrs by sulforhodamine B assay; assay type: functional; details: MCF7, 48 h, read-out: Activity
[2] = Growth inhibition of human SNB75 cells assessed as cell growth at 10^-6 M incubated for 48 hrs by sulforhodamine B assay; assay type: functional; details: SNB-75, 48 h, read-out: Activity
[3] = test system: Malme-3M; test: Growth inhibition of human MALME-3M cells incubated for 48 hrs by sulforhodamine B assay; assay type: functional
In short: (§1)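 Cells were plated at 5,000–40,000 per well according to doubling time and preincubated 24 h at 37 °C in 5% CO2; time-zero plates were then TCA-fixed. Five concentrations (10-fold or ½-log dilutions, DMSO stock) were incubated 48 h. Cells were TCA-fixed, stained with 0.4% SRB and read at 515 nm. GI50 was taken where [(Ti−Tz)/(C−Tz)]×100 = 50.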

[4] = Growth inhibition of human HCC2998 cells assessed as cell growth at 10^-8 M incubated for 48 hrs by sulforhodamine B assay; assay type: functional; details: HCC 2998, 48 h, read-out: Activity
In short: (§2)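 Cells seeded at 5,000–40,000/well according to doubling time and preincubated 24 h at 37 °C, 5% CO2. Time-zero plates were TCA-fixed. DMSO concentrate was diluted in medium with 50 µg/ml gentamicin to give five concentrations (10-fold or ½ log steps), then exposed 48 h. Cells were TCA-fixed, stained with 0.4% SRB and read at 515 nm. Percent growth was taken against time-zero and control; GI50, TGI and LC50 derived.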

[5] = Growth inhibition of human DU145 cells assessed as cell growth at 10^-7 M incubated for 48 hrs by sulforhodamine B assay; assay type: functional; details: DU-145, 48 h, read-out: Activity; in short: as §2
[6] = Growth inhibition of human BT549 cells assessed as cell growth at 10 uM incubated for 48 hrs by sulforhodamine B assay; assay type: functional; details: BT-549, 48 h, read-out: Activity
In short: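 One-dose screen at 10 µM final. Cells are plated at 5,000–40,000 per well according to doubling time and preincubated 24 h at 37 °C, 5% CO₂. Compound (DMSO stock diluted in medium with 50 µg/ml gentamicin) is then added for 48 h. Growth percent is read by sulforhodamine B staining, absorbance at 515 nm.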

[7] = test system: MDA-MB-231; test: Growth inhibition of human MDA-MB-231 cells assessed as cell growth at 10 uM incubated for 48 hrs by sulforhodamine B assay; assay type: functional; details: MDA-MB-231, 48 h, read-out: Activity
[8] = test system: SR; test: Growth inhibition of human SR cells assessed as cell growth at 10^-5 M incubated for 48 hrs by sulforhodamine B assay; assay type: functional; details: read-out: Activity
[9] = Growth inhibition of human SF268 cells assessed as cell growth at 10^-7 M incubated for 48 hrs by sulforhodamine B assay; assay type: functional; details: SF-268, 48 h, read-out: Activity
[10] = test system: K562; test: Growth inhibition of human K562 cells assessed as cell growth at 10^-5 M incubated for 48 hrs by sulforhodamine B assay; assay type: functional; details: K562, 48 h, read-out: Activity
[11] = Growth inhibition of human SKOV3 cells assessed as cell growth at 10^-5 M incubated for 48 hrs by sulforhodamine B assay; assay type: functional; details: SK-OV-3, 48 h, read-out: Activity
[12] = test system: NCI/ADR-RES; test: Growth inhibition of human NCI/ADR-RES cells assessed as cell growth at 10^-4 M incubated for 48 hrs by sulforhodamine B assay; assay type: functional; details: read-out: Activity
[13] = test system: NCI-H322M; test: Growth inhibition of human NCI-H322M cells incubated for 48 hrs by sulforhodamine B assay; assay type: functional; in short: as §1
[14] = Growth inhibition of human RXF393 cells assessed as cell growth at 10^-7 M incubated for 48 hrs by sulforhodamine B assay; assay type: functional; details: RXF 393, 48 h, read-out: Activity
[15] = test system: SK-MEL-5; test: Growth inhibition of human SK-MEL-5 cells incubated for 48 hrs by sulforhodamine B assay; assay type: functional; details: SK-MEL-5, 48 h; in short: as §1
[16] = Growth inhibition of human HCT15 cells assessed as cell growth at 10 uM incubated for 48 hrs by sulforhodamine B assay; assay type: functional; details: HCT-15, 48 h, read-out: Activity
In short: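 Primary screen at one dose (10 µM) across 60 human cancer cell lines. Readout was growth percent relative to untreated control and time-zero.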

[17] = Growth inhibition of human OVCAR3 cells assessed as cell growth at 10^-7 M incubated for 48 hrs by sulforhodamine B assay; assay type: functional; details: OVCAR-3, 48 h, read-out: Activity
[18] = test system: SK-MEL-2; test: Growth inhibition of human SK-MEL-2 cells incubated for 48 hrs by sulforhodamine B assay; assay type: functional; details: SK-MEL-2, 48 h; in short: as §1
[19] = test system: SK-MEL-28; test: Growth inhibition of human SK-MEL-28 cells assessed as cell growth at 10 uM incubated for 48 hrs by sulforhodamine B assay; assay type: functional; details: SK-MEL-28, 48 h, read-out: Activity
[20] = test system: CCRF-CEM; test: Growth inhibition of human CCRF-CEM cells assessed as cell growth at 10^-4 M incubated for 48 hrs by sulforhodamine B assay; assay type: functional; details: read-out: Activity
In short: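 Leukemia line in the five-dose format: five concentrations from 10-fold or ½-log serial dilutions. Plated at 5,000–40,000 cells per well, preincubated 24 h, then compound added for 48 h at 37 °C, 5% CO₂. Sulforhodamine B absorbance read at 515 nm. Growth is computed against time-zero (Tz) and control (C) readings; GI₅₀ is where [(Ti−Tz)/(C−Tz)]×100 = 50.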

[21] = Growth inhibition of human TK10 cells assessed as cell growth at 10^-5 M incubated for 48 hrs by sulforhodamine B assay; assay type: functional; details: TK-10, 48 h, read-out: Activity
[22] = test system: SR; test: Growth inhibition of human SR cells incubated for 48 hrs by sulforhodamine B assay; assay type: functional; in short: as §1
[23] = target: Albumin (Bos taurus, UniProt P02769); test: Binding affinity to bovine serum albumin assessed as enhancement in emission spectra up to 20 uM by fluorescence spectroscopic analysis relative to control; assay type: ADME; details: cattle, isolated protein
In short: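 Fluorescence titration of 10 µM BSA in 0.1 M phosphate buffer pH 7.4 with compound at 0–20 µM, diluted from DMSO stocks. Excitation 280 nm, slit 10 nm, 1 cm quartz cell, 300 K. Changes in the 350 nm Trp emission, new bands near 370–373 nm and isoemissive points are read against BSA alone.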

[24] = read-out: LC50 (the source's name)
[25] = read-out: pLC50 (the source's name) (converted)

Chain of Albumin (P02769 whole entry): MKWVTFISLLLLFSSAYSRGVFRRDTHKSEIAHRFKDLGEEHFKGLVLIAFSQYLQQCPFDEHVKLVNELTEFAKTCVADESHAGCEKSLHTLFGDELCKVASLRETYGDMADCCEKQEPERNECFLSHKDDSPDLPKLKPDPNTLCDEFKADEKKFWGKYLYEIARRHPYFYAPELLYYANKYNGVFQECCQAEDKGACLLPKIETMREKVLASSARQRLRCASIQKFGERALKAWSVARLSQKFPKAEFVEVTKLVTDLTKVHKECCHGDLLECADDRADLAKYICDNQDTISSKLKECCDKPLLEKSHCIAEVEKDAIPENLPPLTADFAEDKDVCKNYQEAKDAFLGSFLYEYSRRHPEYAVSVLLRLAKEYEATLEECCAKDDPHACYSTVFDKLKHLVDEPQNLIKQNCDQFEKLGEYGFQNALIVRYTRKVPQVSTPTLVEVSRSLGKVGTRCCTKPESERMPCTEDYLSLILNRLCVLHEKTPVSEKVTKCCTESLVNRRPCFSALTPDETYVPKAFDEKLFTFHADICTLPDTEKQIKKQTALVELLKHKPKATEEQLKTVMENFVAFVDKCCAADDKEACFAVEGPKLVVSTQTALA

Fc1ccc(-c2nc(Nc3ccc(-c4nc5ccccc5[nH]4)cc3)nc(N3CCOCC3)n2)cc1
growth at 0.1 µM [1]: 89% | growth at 1 µM [2]: 67% | GI50 ([3]; read-out: GI50): 2.05 µM | CC50 [3, 24]: 7.63 µM | TGI ([3]; read-out: TGI): 3.95 µM | GI50 ([3]; read-out: pGI50 (converted)): 2.04 µM | CC50 [3, 25]: 7.59 µM | TGI ([3]; read-out: pTGI (converted)): 3.98 µM | growth at 0.01 µM [4]: 99% | growth at 0.1 µM [5]: 100% | growth at 10 µM [6]: 5.16% | growth at 10 µM [7]: 5.74% | growth at 10 µM [8]: -15% | growth at 0.1 µM [9]: 96% | growth at 10 µM [10]: -31% | growth at 10 µM [11]: -35% | growth at 100 µM [12]: -13% | GI50 ([13]; read-out: GI50): 3.62 µM | CC50 [13, 24]: > 100 µM | TGI ([13]; read-out: TGI): > 100 µM | GI50 ([13]; read-out: pGI50 (converted)): 3.63 µM | CC50 [13, 25]: > 100 µM | TGI ([13]; read-out: pTGI (converted)): > 100 µM | growth at 0.1 µM [14]: 100% | GI50 ([15]; read-out: GI50): 1.79 µM | CC50 [15, 24]: 6.28 µM | TGI ([15]; read-out: TGI): 3.36 µM | GI50 ([15]; read-out: pGI50 (converted)): 1.78 µM | CC50 [15, 25]: 6.31 µM | TGI ([15]; read-out: pTGI (converted)): 3.39 µM | growth at 10 µM [16]: -62.2% | growth at 0.1 µM [17]: 100% | GI50 ([18]; read-out: GI50): 2.33 µM | CC50 [18, 24]: > 100 µM | TGI ([18]; read-out: TGI): 5.49 µM | GI50 ([18]; read-out: pGI50 (converted)): 2.34 µM | CC50 [18, 25]: > 100 µM | TGI ([18]; read-out: pTGI (converted)): 5.5 µM | growth at 10 µM [19]: -34% | growth at 100 µM [20]: 13% | growth at 10 µM [21]: -7% | GI50 ([22]; read-out: GI50): 0.539 µM | CC50 [22, 24]: > 100 µM | GI50 ([22]; read-out: pGI50 (converted)): 0.537 µM | CC50 [22, 25]: > 100 µM | Activity [23]: 71.83%

c1ccc2[nH]c(-c3ccc(Nc4nc(N5CCCCC5)nc(N5CCOCC5)n4)cc3)nc2c1
growth at 0.1 µM [1]: 91% | growth at 1 µM [2]: 69% | GI50 ([3]; read-out: GI50): 1.87 µM | CC50 [3, 24]: 6.81 µM | TGI ([3]; read-out: TGI): 3.57 µM | GI50 ([3]; read-out: pGI50 (converted)): 1.86 µM | CC50 [3, 25]: 6.76 µM | TGI ([3]; read-out: pTGI (converted)): 3.55 µM | growth at 0.01 µM [4]: 98% | growth at 0.1 µM [5]: 104% | growth at 10 µM [6]: 23.1% | growth at 10 µM [7]: 23.1% | growth at 10 µM [8]: -14% | growth at 0.1 µM [9]: 98% | growth at 10 µM [10]: -21% | growth at 10 µM [11]: -37% | growth at 100 µM [12]: -10% | GI50 ([13]; read-out: GI50): 4.72 µM | CC50 [13, 24]: > 100 µM | TGI ([13]; read-out: TGI): > 100 µM | GI50 ([13]; read-out: pGI50 (converted)): 4.68 µM | CC50 [13, 25]: > 100 µM | TGI ([13]; read-out: pTGI (converted)): > 100 µM | growth at 0.1 µM [14]: 91% | GI50 ([15]; read-out: GI50): 1.78 µM | CC50 [15, 24]: 6.11 µM | TGI ([15]; read-out: TGI): 3.3 µM | GI50 ([15]; read-out: pGI50 (converted)): 1.78 µM | CC50 [15, 25]: 6.17 µM | TGI ([15]; read-out: pTGI (converted)): 3.31 µM | growth at 10 µM [16]: -33.9% | growth at 0.1 µM [17]: 104% | GI50 ([18]; read-out: GI50): 2.34 µM | CC50 [18, 24]: 25.8 µM | TGI ([18]; read-out: TGI): 5.36 µM | GI50 ([18]; read-out: pGI50 (converted)): 2.34 µM | CC50 [18, 25]: 25.7 µM | TGI ([18]; read-out: pTGI (converted)): 5.37 µM | growth at 10 µM [19]: -30.2% | growth at 100 µM [20]: 5% | growth at 10 µM [21]: -4% | GI50 ([22]; read-out: GI50): 0.731 µM | CC50 [22, 24]: > 100 µM | TGI ([22]; read-out: TGI): 5.73 µM | GI50 ([22]; read-out: pGI50 (converted)): 0.724 µM | CC50 [22, 25]: > 100 µM | TGI ([22]; read-out: pTGI (converted)): 5.75 µM | Activity [23]: 49.74%
